Experimental data collected from several papers.
Lines come from different studies, so protocols differ. ≈ marks a conversion by molar mass, not a printed value.

SMILES	test	system	setting	measurement	value
C/C=C1/CN2CC[C@]34C(=C(C(=O)OC)[C@H]1C[C@H]23)Nc1ccccc14		Caco-2	10 µM, 2 h, pH 7.4	Papp A→B	38.1 ×10⁻⁶ cm/s
COc1cc(C2C3=C(COC3=O)N(CCO)c3cc4c(cc32)CCC4)cc(OC)c1OC (centres unmarked)	general toxicity	female C57BL/6 mouse	intraperitoneal, single dose	MTD	≥ 400 mg/kg
C/C=C1/CN2CC[C@@]34c5cc(O)ccc5N(C)[C@]35OC[C@@]4(C(=O)OC)[C@H]1C[C@H]25		Caco-2	10 µM, 2 h, pH 7.4	Papp B→A	30.9 ×10⁻⁶ cm/s
Cl.Cn1c(=O)n(CCCCN2CCC3(CC2)OCc2ccccc23)c2ccccc21		male Sprague-Dawley rat, brain	intravenous, 10 mg/kg	tissue/plasma ratio	0.48
CC(c1cncnc1)n1c(=S)[nH]c2ccc(Cl)cc2c1=O (centres unmarked)		Caco-2	10 µM, 90 min, pH 7.4	Papp B→A	38.4 ×10⁻⁶ cm/s
CC[C@H](C)[C@H]1C(=O)N[C@H]([C@H](C)O)C(=O)NCC(=O)N[C@@H](CC(C)C)C(=O)N2CCC[C@H]2C(=O)N[C@@H](Cc2ccc(O)cc2)C(=O)N[C@H](CC(C)C)C(=O)N2CCC[C@@H]2C(=O)NCC(=O)N[C@@H](Cc2ccc(O)cc2)C(=O)N1C		aqueous buffer	18 h, pH 7.4	solubility	933 µM (≈ 1020 µg/mL)
O=c1c2cc(Cl)c(CO)cc2[nH]c(=S)n1Cc1cncnc1		Caco-2	10 µM, 90 min, pH 7.4	Papp A→B	14 ×10⁻⁶ cm/s
CC=CCC(C)C1OC(=O)C(C(C)C)N(C)C(=O)C(CC(C)C)N(C)C(=O)C(CC(C)C)N(C)C(=O)C(C)NC(=O)C(C)NC(=O)C(CC(C)C)N(C)C(=O)C(C(C)C)NC(=O)C(CC(C)C)N(C)C(=O)CN(C)C(=O)C(CC)NC(=O)C1NC (centres unmarked)		aqueous buffer	18 h, pH 7.4	solubility	91 µM (≈ 109 µg/mL)
